From PubChem
An excerpt weighted towards active compounds, which were near 5.1% of everything screened.
STAT1 inh – inhibitors of IFN-gamma induced STAT1 signaling; hit rate 0.35% among 200,000; NIH 3T3 STAT1-luciferase reporter, luminescence; inhibition, % at 5.5 µM;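 active = inhibition above a set limit, the mean inhibition across all tested compounds plus 3 SD, cut at about 34% in these data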;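 note: 0% = IFN-gamma with DMSO and 100% = IFN-gamma with 300 µM nifuroxazide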
STAT3 act-1 – activators of IL-6 induced STAT3 signaling. hit rate 0.91% among 190,000. activation (% of control), % at 5.6 µM. U3A cells, IL-6 STAT3-luciferase reporter, luminescence; 100% = signal with IL-6 EC80 alone;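 active = activation above the screen-wide mean of compound activation plus 3 SD, cut at about 130% in these data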;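 note: 0% = background luminescence of wells with medium and substrate only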
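Test system: Human STAT1-deficient U3A cells with stable STAT3-luciferase reporter | Also added: Interleukin-6, 33 ng/mL | Timing: Compound pre-incubation 1 h before IL-6, then 6 h stimulation at 37 °C | Technique: Luciferase reporter luminescence | Read-out: Percent of IL-6-only median luminescence | Benchmarks: IL-6-only wells as 100% reference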
NF-kB expr up – raises NF-kB expression in human neuronal cells; NF-kB reporter expression; stronger effect = higher value; fold change at 12.5 µM; hit rate 1.6% among 190,000; AID 1239; in the data active = fold change above about 3.3
APP 5'UTR act – activates APP 5'UTR luciferase reporter. SH-SY5Y APP 5'UTR luciferase reporter, luminescence; zero percent = DMSO vehicle wells. activation, % at 2 µM. hit rate 1% among 190,000;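 active = activation above a set limit, based on mean plus 3 SD of controls, cut at about 140% in these data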
STAT1 act-1 – STAT1 signaling activation | NIH 3T3 STAT1-luciferase reporter, IFN-gamma, luminescence; 100% = IFN-gamma alone, no compound | activation (% of control), % at 5.5 µM | AID 932 | hit rate 2.6% among 200,000;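 active = activation above the screen-wide mean activation plus 3 SD, cut at about 130% in these data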;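 note: raw ratio to IFN-gamma control signal so 100% means no change and 0% no light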
STAT3 inh – reduces IL-6 driven STAT3 reporter signal; U3A cells, IL-6 STAT3-luciferase reporter, luminescence; host cell line lacks STAT1; inhibition, % at 5.5 µM; hit rate 0.89% among 190,000;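 active = inhibition above the mean inhibition across all screened compounds plus 3 SD, cut at about 44% in these data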;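 note: 0% = DMSO only wells and 100% = 100 µM nifuroxazide control wells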
STAT3 act-2 – STAT3 activation, confirmation assay | U3A STAT3-luciferase reporter, IL-6 potentiation, luminescence; U3A cells lack STAT1; 100 means same as IL-6 alone | shares compounds with STAT3 act-1 | potentiation (% of control), % at 5.7 µM | hit rate 64% among 1,200;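 active = percent activation of the STAT3 luciferase reporter above a set limit taken from the earlier primary screen, cut at about 130% in these data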;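 note: 0% = background signal of medium plus substrate and 100% = median of IL-6 with DMSO wells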
NFkB act STAT3ct – counter-screen for STAT3 activators: NF-kappaB activation; shares compounds with STAT3 act-1; human cells, NF-kappaB reporter activation; activation (% of control), % at 5.7 µM; hit rate 11% among 1,200; AID 1309; in the data active = activation above about 120%;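 note: reporter induced by TNF-alpha stimulation; 100% = median of stimulated DMSO wells and 0% = no signal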
STAT1 act-2 – STAT1 activation in STAT3 activator counter-screen. shares compounds with STAT3 act-1. NIH 3T3 STAT1-luciferase reporter, IFN-gamma, luminescence. activation (% of control), % at 5.7 µM. hit rate 13% among 1,200;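 active = activation above the solvent-only control well mean plus 3 SD, set per screening run, cut at about 120% in these data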;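 note: 100% = IFN-gamma with DMSO median signal so 100% means no change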
An asterisk follows results filed as active; / = not tested or not shown.

SMILES	STAT1 inh	STAT3 act-1	NF-kB expr up	APP 5'UTR act	STAT1 act-1	STAT3 inh	STAT3 act-2	NFkB act STAT3ct	STAT1 act-2
O=Cc1ccc(OCC(=O)N2CCOCC2)cc1	-7.1	101.5	1.02	17.2	104.8	0.5	/	/	/
CC1CCCC(C)N1C(=O)c1cc2ncc(CCCl)cn2n1 (stereo not given)	-3.0	93.2	1.06	-9.9	102.3	9.5	/	/	/
Cc1ccc2nc(NC(=S)NC(=O)c3cccs3)sc2c1	-23.1	163.3*	5.45*	242.7*	120.8	-62.2	171.1*	125.8*	132.1*
COc1cc(-c2nc3ccccc3s2)ccc1O	-3.9	140.9*	2.73	48.5	103.6	-48.4	134.7*	93.7	121.2*
CC1CCN(c2nc(-c3cccnc3)nc3scc(-c4ccccc4)c23)CC1	2.9	95.6	0.9	-4.4	97.3	8.6	/	/	/
COc1cc(NC(=O)c2noc3c2CCC3)c(OC)cc1Cl	8.1	145.8*	0.95	-3.2	93.7	-50.4	156.8*	100.5	101.5
Cc1ccccc1C1C(C#N)=C2N=C(N)c3c(sc4c3CCCCC4)N2C2=C1C(=O)CCC2 (stereo not given)	2.8	89.9	0.86	10.3	97.5	17.2	/	/	/
CC(=O)Nc1c(Cl)n(C(C)=O)c2ccccc12	9.9	175.0*	1.12	11.7	90.6	-90.6	159.3*	102.5	93.6
c1ccc2sc(NC3=NCN(CCN4CCOCC4)CN3)nc2c1	2.3	90.7	0.97	4.2	96.2	13.2	/	/	/
O=C(COC(=O)c1ccncc1)c1ccc(Cl)c(Cl)c1	-4.7	98.3	1.13	0.8	102.6	4.4	/	/	/
O=C(O)c1ccc(CNC(=O)c2ccc(C(F)(F)F)cc2)cc1	-9.5	148.9*	1.19	3.0	108.8	-50.3	168.3*	104.5	105.0
COC(=O)C1CCN(C(=O)COC(=O)Cc2c[nH]c3ccccc23)CC1	5.8	140.2*	0.99	-5.3	94.7	-39.6	131.1	100.1	93.5
c1ccc(-c2csc(NC3=NCCCCC3)n2)cc1	-23.8	104.4	1.61	42.3	121.6	-10.0	/	/	/
COc1ccc(C(=O)NNC(=O)CN2CCC(n3nnc4cc(F)ccc43)CC2)cc1	8.1	87.3	1.22	-7.6	92.8	13.0	/	/	/
O=C(Nc1c(F)cccc1F)c1cnc(N2CCN(c3ccccn3)CC2)c2ccccc12	-6.6	98.3	0.31	-8.0	106.1	7.8	/	/	/
COc1ccc(/C=N/n2cnnc2SCCO)cc1OC	1.4	111.6	1.41	8.8	98.7	-12.8	/	/	/
Cc1ccc(NC(=O)Nc2nnc(-c3ccccc3)o2)cc1	-21.8	96.9	2.07	30.2	118.8	8.9	/	/	/
N#C/C(=C\Nc1ccccc1O)c1nc2ccccc2o1	2.7	165.3*	0.98	26.5	97.6	-82.6	183.5*	108.5	105.8
Cc1ccc(SCC(=O)Nc2ccc(N3CCN(c4ccccc4)CC3)c(F)c2)cc1	-3.5	106.3	1.06	5.5	103.2	-1.1	/	/	/
CCN(CC)S(=O)(=O)c1ccc(C2=NOC3(C2)N(C)c2ccccc2C3(C)C)cc1 (stereo not given)	-5.2	112.0	0.99	-10.9	104.6	-17.1	/	/	/
O=c1c2ccccc2oc2nc(-c3ccco3)n(-c3ccccc3)c(=O)c12	-11.2	136.2*	0.85	93.3	110.2	-44.9	134.8*	108.5	109.1
COC(=O)c1ccc(N2CCN(CC(=O)c3ccc(-c4ccccc4)cc3)CC2)c([N+](=O)[O-])c1	-9.0	144.1*	1.34	5.9	108.1	-43.2	137.8*	108.1	123.7*
COc1ccc(CN2CCN(S(=O)(=O)c3ccc(C)cc3)CC2)cc1Br	-1.4	144.1*	1.42	-6.9	101.3	-57.8	136.7*	108.3	106.7
COc1cc(NC(=O)c2cc(-c3ccco3)on2)c(OC)cc1Cl	-4.9	165.1*	1.42	-10.1	104.5	-75.2	145.4*	100.8	96.8
N#Cc1c(Cl)c(Cl)c2nnc(-c3ccc(Br)cc3)n2c1Cl	8.5	154.2*	1.18	-0.6	92.2	-53.9	151.9*	105.9	94.5
SMILES	STAT1 inh	STAT3 act-1	NF-kB expr up	APP 5'UTR act	STAT1 act-1	STAT3 inh	STAT3 act-2	NFkB act STAT3ct	STAT1 act-2
CN(C)c1cc(O)c(C(=S)Nc2ccccc2)c(N(C)C)c1	-7.5	145.5*	0.96	19.5	107.0	-47.8	135.8*	109.7	112.8
Cc1ccc(NP(=O)(c2ccc(N(C)C)cc2NC(=O)c2cccs2)N2CCOCC2)cc1 (stereo not given)	1.1	138.9*	1.2	12.5	99.0	-53.3	135.1*	100.9	101.1
O=C(NCCCN1CCOCC1)c1ccc(-n2nc(C(F)(F)F)cc2-c2cccs2)cc1	9.4	79.9	0.74	-14.6	91.3	24.4	/	/	/
CSc1ncccc1C(=O)OCc1ccc(C#N)cc1	-7.0	96.3	1.12	11.6	106.4	2.9	/	/	/
c1ccc(-c2nc(CSc3nnc(-c4cccs4)o3)cs2)cc1	-6.5	160.8*	1.08	11.4	105.9	-67.4	167.7*	112.3	121.2*
COc1ccc(CN(C)Cc2nc3scc(-c4ccccc4)c3c(=O)[nH]2)cc1OC	9.9	99.4	0.88	0.5	91.2	4.6	/	/	/
Cc1ccc(-c2nnc(SCC(=O)Nc3cccc(C(=O)N4CCOCC4)c3)n2C)cc1	4.2	101.3	1.08	3.3	96.3	-4.2	/	/	/
N/C(=N\OC(=O)c1cccc(Br)c1)c1ccc(Br)cc1	2.2	124.4	0.98	-5.4	98.0	-17.7	/	/	/
COC(=O)c1cc(-c2ccc(Br)cc2)on1	5.7	92.2	1.22	7.4	94.8	17.7	/	/	/
O=C(CCc1nnc(Cc2ccc3c(c2)OCO3)o1)NCc1nc2ccccc2s1	-12.3	148.8*	0.95	11.5	111.4	-48.6	141.7*	105.0	92.7
CCOc1ccc(NC(=O)CN(c2cccc(C(F)(F)F)c2)S(C)(=O)=O)cc1	4.7	102.5	0.84	13.0	95.7	3.1	/	/	/
O=C(N/N=C/c1ccc(OCC(=O)N2CCCCC2)cc1)c1ccccc1O	9.6	141.4*	1.18	3.3	91.3	-39.3	145.7*	104.2	113.9
Cc1nc2ccccc2n1C(=O)c1ccc(Cl)cc1[N+](=O)[O-]	5.8	110.0	1.12	-3.4	94.1	-10.6	/	/	/
CC1S/C(=C(\C#N)C(=O)NCc2ccco2)N(Cc2ccco2)C1=O (stereo not given)	9.9	142.4*	0.97	-11.3	92.0	-46.3	130.4	103.9	95.4
CNC(=S)NCC(O)c1ccc([N+](=O)[O-])cc1 (stereo not given)	-1.2	102.7	1.62	-0.8	101.0	1.8	/	/	/
Cc1cc(NC(=O)CCl)n(-c2nc3ccccc3s2)n1	-3.6	151.5*	1.11	42.9	101.9	-61.0	146.4*	105.6	99.0
